Source: ChEMBL document CHEMBL4368933, “Structure-activity relationship of leucyladenylate sulfamate analogues as leucyl-tRNA synthetase (LRS)-targeting inhibitors of Mammalian target of rapamycin complex 1 (mTORC1)” (Bioorg Med Chem, 2019)
The source made the active and inactive calls. The calls are words filed in the database; no cut-off is given here.

How the values were obtained:
[1] = target: Leucine--tRNA ligase, cytoplasmic (Homo sapiens) (UniProt Q9P2J5); assay: Inhibition of Leucyl-tRNA synthetase-mediated mTORC1 signaling activation in human HEK293 cells assessed as reduction in leucine-induced S6K phosphorylation at 200 uM preincubated for 50 mins followed by leucine-stimulation and measured after 10 mins by Western blot analysis; type: cell-based
Chain of Leucine--tRNA ligase, cytoplasmic (Homo sapiens) (Q9P2J5 whole entry, looked up): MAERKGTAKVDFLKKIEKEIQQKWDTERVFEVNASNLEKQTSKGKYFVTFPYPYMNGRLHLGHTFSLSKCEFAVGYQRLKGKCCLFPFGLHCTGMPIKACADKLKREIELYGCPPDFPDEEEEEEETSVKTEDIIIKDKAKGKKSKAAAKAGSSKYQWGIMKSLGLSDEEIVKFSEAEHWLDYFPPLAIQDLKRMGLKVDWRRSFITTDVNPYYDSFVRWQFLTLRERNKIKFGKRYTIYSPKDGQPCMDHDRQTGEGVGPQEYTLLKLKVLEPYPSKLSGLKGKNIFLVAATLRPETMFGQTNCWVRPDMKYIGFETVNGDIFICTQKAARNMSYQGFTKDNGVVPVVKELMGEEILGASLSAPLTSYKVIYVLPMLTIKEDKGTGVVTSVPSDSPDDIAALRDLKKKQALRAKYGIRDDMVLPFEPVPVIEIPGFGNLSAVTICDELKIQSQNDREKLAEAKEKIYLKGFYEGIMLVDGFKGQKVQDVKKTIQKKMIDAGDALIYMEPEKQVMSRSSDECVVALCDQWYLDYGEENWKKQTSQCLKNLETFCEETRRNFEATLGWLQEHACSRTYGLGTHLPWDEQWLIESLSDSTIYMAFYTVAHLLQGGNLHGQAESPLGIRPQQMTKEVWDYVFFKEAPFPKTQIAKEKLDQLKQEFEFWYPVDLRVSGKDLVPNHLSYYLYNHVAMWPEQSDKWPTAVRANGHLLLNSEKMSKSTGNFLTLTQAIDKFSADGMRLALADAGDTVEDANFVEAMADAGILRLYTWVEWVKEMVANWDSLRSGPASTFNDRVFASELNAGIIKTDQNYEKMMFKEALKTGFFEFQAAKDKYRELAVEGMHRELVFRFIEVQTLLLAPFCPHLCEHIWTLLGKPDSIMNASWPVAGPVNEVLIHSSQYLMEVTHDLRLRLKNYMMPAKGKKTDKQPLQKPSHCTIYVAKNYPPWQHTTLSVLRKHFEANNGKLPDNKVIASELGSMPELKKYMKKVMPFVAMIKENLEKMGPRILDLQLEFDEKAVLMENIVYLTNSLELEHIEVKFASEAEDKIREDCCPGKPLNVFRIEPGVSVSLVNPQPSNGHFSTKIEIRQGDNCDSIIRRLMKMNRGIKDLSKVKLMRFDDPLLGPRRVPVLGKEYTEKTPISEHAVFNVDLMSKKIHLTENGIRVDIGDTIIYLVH
In short: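 HEK293 cells pretreated with test agent at a fixed 200 µM, alongside rapamycin (100 nM) and leucinol (800 µM) as references. mTORC1 then activated by adding leucine for 10 min. S6K phosphorylation read by Western blot.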

A549 = assay: Antiproliferative activity against human A549 cells after 72 hrs by SRB assay; type: functional, cell-based; conditions: A549, 72 h
In short: (§1)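 Colorimetric growth assay with IC50 values derived; etoposide as positive control. Cell lines: A549 (lung cancer), HCT116 (colon cancer), MDA-MB-231 (breast cancer), SK-Hep-1 (liver cancer), SNU638 (stomach cancer), MRC5 (normal lung […]).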

SK-HEP1 = assay: Antiproliferative activity against human SKHEP1 cells after 72 hrs by SRB assay; type: functional, cell-based; conditions: SK-HEP1, 72 h; in short: as §1
MDA-MB-231 = assay: Antiproliferative activity against human MDA-MB-231 cells after 72 hrs by SRB assay; type: functional, cell-based; conditions: MDA-MB-231, 72 h; in short: as §1
HCT-116 = assay: Antiproliferative activity against human HCT116 cells after 72 hrs by SRB assay; type: functional, cell-based; conditions: HCT-116, 72 h; in short: as §1
MRC5 = assay: Antiproliferative activity against human MRC5 cells after 72 hrs by SRB assay; type: cell-based; conditions: MRC5, 72 h; in short: as §1
SNU-638 = assay: Antiproliferative activity against human SNU638 cells after 72 hrs by SRB assay; type: functional, cell-based; conditions: SNU-638, 72 h; in short: as §1
mTORC2 (Homo sapiens) = mTORC2 (Homo sapiens) (UniProt P42345+Q6R327+Q9BVC4+Q9BPZ7); assay: Inhibition of mTORC2 signaling in human HEK293 cells assessed as reduction in leucine-induced AKT phosphorylation at 200 uM preincubated for 50 mins followed by leucine-stimulation and measured after 10 mins by Western blot analysis; type: cell-based

Row | Compound | inhibition [1] | also measured
1 | Nc1ncnc2c1ncn2[C@@H]1O[C@H](COS(=O)(=O)NC(=O)[C@@H](O)[C@H](O)C2CC2)[C@H]2NC(=O)O[C@H]21 | Active | 
2 | CO[C@H](C(=O)NS(=O)(=O)OC[C@H]1O[C@@H](n2cnc3c(N)nc(Cl)nc32)[C@H](O)[C@@H]1O)[C@H](OC)C(C)C | Active | IC50 (A549): > 20 µM; IC50 (SK-HEP1): > 20 µM; IC50 (MDA-MB-231): > 20 µM; IC50 (HCT-116): > 20 µM; IC50 (MRC5): > 20 µM; IC50 (SNU-638): > 20 µM
3 | CN[C@@H](CC(C)C)C(=O)NS(=O)(=O)OC[C@H]1O[C@@H](n2cnc3c(N)ncnc32)[C@H](O)[C@@H]1O | inactive | 
4 | CC(C)C[C@@H](O)C(=O)NS(=O)(=O)OC[C@H]1O[C@@H](n2cnc3c(N)ncnc32)[C@H](O)[C@@H]1O | Active | 
5 | CNc1ncnc2c1ncn2[C@@H]1O[C@H](COS(=O)(=O)NC(=O)[C@@H](Cl)CC(C)C)[C@@H](O)[C@H]1O | inactive | 
6 | COc1cc([C@@H]2c3cc4c(cc3[C@@H](O[C@@H]3O[C@@H]5CO[C@@H](C)O[C@H]5[C@H](O)[C@H]3O)[C@H]3COC(=O)[C@H]23)OCO4)cc(OC)c1O [ETOPOSIDE] |  | IC50 (A549): 0.47 µM; IC50 (SK-HEP1): 0.41 µM; IC50 (MDA-MB-231): 3.38 µM; IC50 (HCT-116): 1.22 µM; IC50 (MRC5): 12.7 µM; IC50 (SNU-638): 0.34 µM
7 | CC(C)C[C@H](O)C(=O)NS(=O)(=O)OC[C@H]1O[C@@H](n2cnc3c(=O)[nH]cnc32)[C@H](O)[C@@H]1O | Active | IC50 (A549): > 20 µM; IC50 (SK-HEP1): > 20 µM; IC50 (MDA-MB-231): > 20 µM; IC50 (HCT-116): > 20 µM; IC50 (MRC5): > 20 µM; IC50 (SNU-638): > 20 µM
8 | CC(C)c1cc(C(=O)NS(=O)(=O)OC[C@H]2O[C@@H](n3cnc4c(N)ncnc43)[C@H](O)[C@@H]2O)[nH]n1 | inactive | 
9 | CC(C)c1cc(C(=O)NS(=O)(=O)OC[C@H]2O[C@@H](n3cnc4c(N)ncnc43)[C@H](O)[C@@H]2O)n(C)n1 | Active | 
10 | Nc1nc(I)nc2c1ncn2[C@@H]1O[C@H](COS(=O)(=O)NC(=O)[C@@H](O)[C@H](O)C2CC2)[C@@H](O)[C@H]1O | Active | IC50 (A549): 4.84 µM; IC50 (SK-HEP1): 5.86 µM; IC50 (MDA-MB-231): 16.7 µM; IC50 (HCT-116): 7.27 µM; IC50 (MRC5): > 20 µM; IC50 (SNU-638): 4.77 µM
11 | CO[C@H](C(=O)NS(=O)(=O)OC[C@H]1O[C@@H](n2cnc3c(N)nc(Cl)nc32)[C@H](O)[C@@H]1O)[C@H](O)C(C)C | inactive | 
12 | CC(C)/C=C/C(=O)NS(=O)(=O)OC[C@H]1O[C@@H](n2cnc3c(N)ncnc32)[C@H](O)[C@@H]1O | Active | 
13 | CC(C)C[C@H](Cl)C(=O)NS(=O)(=O)OC[C@H]1O[C@@H](n2cnc3c(N)nc(Cl)nc32)[C@H](O)[C@@H]1O | Active | IC50 (A549): 6.27 µM; IC50 (SK-HEP1): 5.87 µM; IC50 (MDA-MB-231): 7.75 µM; IC50 (HCT-116): 7.51 µM; IC50 (MRC5): > 20 µM; IC50 (SNU-638): 5.5 µM
14 | CNc1ncnc2c1ncn2[C@@H]1O[C@H](COS(=O)(=O)NC(=O)[C@H](CC(C)C)OC)[C@@H](O)[C@H]1O | inactive | inhibition (mTORC2 (Homo sapiens)): Active
15 | CO[C@H](C(=O)NS(=O)(=O)OC[C@H]1O[C@@H](n2cnc3c(N)ncnc32)[C@H](O)[C@@H]1O)[C@H](OC)C(C)C | inactive | 
16 | CC(C)c1cc(C(=O)NS(=O)(=O)OC[C@H]2O[C@@H](n3cnc4c(N)nc(I)nc43)[C@H](O)[C@@H]2O)n(C)n1 | Active | 
17 | CO[C@H](C(=O)NS(=O)(=O)OC[C@H]1O[C@@H](n2cnc3c(N)ncnc32)C[C@@H]1O)[C@H](OC)C(C)C | inactive | 
18 | CC(C)(C)c1cc(C(=O)NS(=O)(=O)OC[C@H]2O[C@@H](n3cnc4c(N)ncnc43)[C@H](O)[C@@H]2O)[nH]n1 | Active | 
19 | CC(C)C[C@H](S)C(=O)NS(=O)(=O)OC[C@H]1O[C@@H](n2cnc3c(=O)[nH]cnc32)[C@H](O)[C@@H]1O | inactive | 
20 | CC(C)C[C@H](O)C(=O)NS(=O)(=O)OC[C@H]1O[C@@H](n2cnc3c(N)nc(I)nc32)[C@H](O)[C@@H]1O | Active | 
21 | CC(C)C[C@H](N)CO | Active | 
22 | CC(C)[C@H](O)[C@@H](O)C(=O)NS(=O)(=O)OC[C@H]1O[C@@H](n2cnc3c(N)ncnc32)C[C@@H]1O | inactive | 

Now from value to compound, other results behind:

Row | inhibition [1] | Compound | also measured
23 | inactive | CC(C)C[C@H](Cl)C(=O)NS(=O)(=O)OC[C@H]1O[C@@H](n2cnc3c(N)ncnc32)[C@H](O)[C@@H]1O | 
24 | inactive | CC(C)[C@@H](O)[C@H](O)C(=O)NS(=O)(=O)OC[C@H]1O[C@@H](n2cnc3c(N)ncnc32)[C@@H](O)[C@@H]1O | 
25 | inactive | CC(C)C[C@H](O)C(=O)NS(=O)(=O)OC[C@H]1O[C@@H](n2cnc3c(N)ncnc32)C[C@@H]1O | inhibition (mTORC2 (Homo sapiens)): Active
26 | Active | CC(C)[C@@H](O)[C@H](O)C(=O)NS(=O)(=O)OC[C@H]1O[C@@H](n2cnc3c(=O)[nH]cnc32)[C@H](O)[C@@H]1O | IC50 (A549): > 20 µM; IC50 (SK-HEP1): > 20 µM; IC50 (MDA-MB-231): > 20 µM; IC50 (HCT-116): > 20 µM; IC50 (MRC5): > 20 µM; IC50 (SNU-638): > 20 µM
27 | inactive | CC(C)[C@@H](O)[C@H](O)C(=O)NS(=O)(=O)OC[C@H]1O[C@@H](n2cnc3c(N)ncnc32)[C@@H]2OC(=O)N[C@@H]21 | 
28 | inactive | CC(C)C[C@H](O)C(=O)NS(=O)(=O)OC[C@@H]1C[C@@H](O)[C@H](n2cnc3c(N)ncnc32)O1 | inhibition (mTORC2 (Homo sapiens)): Active
29 | inactive | CC(C)C[C@H](N)C(=O)NS(=O)(=O)OC[C@H]1O[C@@H](n2cnc3c(N)ncnc32)C[C@@H]1O | 
30 | inactive | Nc1ncnc2c1ncn2[C@@H]1O[C@H](COS(=O)(=O)NC(=O)[C@@H](O)[C@H](O)C2CC2)[C@@H](O)[C@H]1O | 
31 | inactive | CO[C@H](C(=O)NS(=O)(=O)OC[C@H]1O[C@@H](n2cnc3c(N)ncnc32)[C@H](O)[C@@H]1O)[C@H](O)C(C)C | 
32 | inactive | O=C(NS(=O)(=O)OC[C@H]1O[C@@H](n2cnc3c(=O)[nH]cnc32)[C@H](O)[C@@H]1O)[C@@H](O)[C@H](O)C1CC1 | 
33 | inactive | CC(C)C[C@H](O)C(=O)NS(=O)(=O)OC[C@H]1O[C@@H](n2cnc3c(N)nc(Cl)nc32)[C@H](O)[C@@H]1O | 
34 | inactive | Nc1ncnc2c1ncn2[C@@H]1O[C@H](COS(=O)(=O)NC(=O)c2cc(C3CC3)n[nH]2)[C@@H](O)[C@H]1O | 
35 | inactive | CC(C)C[C@H](N)C(=O)NS(=O)(=O)OC[C@H]1O[C@@H](n2cnc3c(N)ncnc32)[C@H](O)[C@@H]1N | 
36 | Active | CC(C)C[C@H](O)C(=O)NS(=O)(=O)OC[C@H]1O[C@@H](n2cnc3c(N)ncnc32)[C@@H](O)[C@@H]1O | 
37 | Active | CC(C)C[C@H](S)C(=O)NS(=O)(=O)OC[C@H]1O[C@@H](n2cnc3c(N)ncnc32)[C@H](O)[C@@H]1O | 
38 | inactive | CO[C@H](C(=O)NS(=O)(=O)OC[C@H]1O[C@@H](n2cnc3c(N)ncnc32)C[C@@H]1O)[C@H](O)C(C)C | 
39 | inactive | CC(C)C[C@@H](O)C(=O)NS(=O)(=O)OC[C@H]1O[C@@H](n2cnc3c(=O)[nH]cnc32)[C@H](O)[C@@H]1O | 
40 | inactive | CC(C)c1cc(C(=O)NS(=O)(=O)OC[C@H]2O[C@@H](n3cnc4c(N)nc(I)nc43)[C@H](O)[C@@H]2O)[nH]n1 | 
